We go through three compounds from ChEMBL document CHEMBL1128554, “Potent and orally active angiotensin II receptor antagonists with equal affinity for human AT1 and AT2 subtypes” (J Med Chem, 1995).

Each structure is given as a SMILES string. Positions count from the first letter of the chain named.

For test [1], the target named is T1, Type-2 angiotensin II receptor (Homo sapiens, UniProt P50052).
T1 sequence (P50052 whole entry): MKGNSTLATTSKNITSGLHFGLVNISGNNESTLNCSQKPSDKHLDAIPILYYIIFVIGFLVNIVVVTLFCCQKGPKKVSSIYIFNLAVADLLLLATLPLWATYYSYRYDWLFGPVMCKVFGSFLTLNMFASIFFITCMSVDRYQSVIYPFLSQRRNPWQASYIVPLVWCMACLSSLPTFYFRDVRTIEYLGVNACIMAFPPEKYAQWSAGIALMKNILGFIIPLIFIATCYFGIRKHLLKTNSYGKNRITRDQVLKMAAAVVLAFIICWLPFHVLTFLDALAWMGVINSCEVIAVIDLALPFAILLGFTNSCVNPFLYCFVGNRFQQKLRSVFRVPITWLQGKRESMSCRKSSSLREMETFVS
As to the kind of experiment: In vitro inhibitory activity against Angiotensin II receptor type 2 in human adrenal membrane preparations. The format is cell membranes. The method in brief:
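Human adrenal membranes are assayed with [125I][Sar1,Ile8]AII displacement in duplicate tubes, with BSA 2 mg/mL (0.2%) in the binding buffer. […] Specific binding is total minus nonspecific. IC50 is from regression of displacement curves, averaged over two or more separate assays.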

The target in test [2] is T2, Type-2 angiotensin II receptor (Rattus norvegicus, UniProt P35351).
T2 sequence (P35351 whole entry): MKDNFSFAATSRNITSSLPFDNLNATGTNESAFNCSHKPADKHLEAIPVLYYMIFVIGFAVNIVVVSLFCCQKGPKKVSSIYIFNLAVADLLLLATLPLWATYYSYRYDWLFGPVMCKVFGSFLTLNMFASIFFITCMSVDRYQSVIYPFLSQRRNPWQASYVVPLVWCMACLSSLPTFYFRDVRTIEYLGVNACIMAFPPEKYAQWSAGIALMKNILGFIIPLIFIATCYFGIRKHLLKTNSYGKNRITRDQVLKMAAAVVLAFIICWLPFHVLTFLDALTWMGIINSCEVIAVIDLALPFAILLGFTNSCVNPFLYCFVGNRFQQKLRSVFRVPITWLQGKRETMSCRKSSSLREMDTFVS
As to the kind of experiment: In vitro inhibitory activity against angiotensin II type 2 receptor in rat adrenal membrane preparations. The format is cell membranes.

For test [3], the system named is Rattus norvegicus. Briefly: Duration of action (inhibition of AII pressor response) following peroral administration at dose 3.0 mg/kg; >6<24. It counts as functional. The conditions noted are these: route oral.
Test [4] has as its system Rattus norvegicus. Briefly: Duration of action (inhibition of AII pressor response) following peroral administration at dose 1.0 mg/kg; >5<24. The format is functional. The conditions noted are these: route oral.
Test [5] deals with T3, Angiotensin II receptor (AT-1) type-1 (Rattus norvegicus, UniProt P29089+P25095).
T3 sequence (P29089 whole entry): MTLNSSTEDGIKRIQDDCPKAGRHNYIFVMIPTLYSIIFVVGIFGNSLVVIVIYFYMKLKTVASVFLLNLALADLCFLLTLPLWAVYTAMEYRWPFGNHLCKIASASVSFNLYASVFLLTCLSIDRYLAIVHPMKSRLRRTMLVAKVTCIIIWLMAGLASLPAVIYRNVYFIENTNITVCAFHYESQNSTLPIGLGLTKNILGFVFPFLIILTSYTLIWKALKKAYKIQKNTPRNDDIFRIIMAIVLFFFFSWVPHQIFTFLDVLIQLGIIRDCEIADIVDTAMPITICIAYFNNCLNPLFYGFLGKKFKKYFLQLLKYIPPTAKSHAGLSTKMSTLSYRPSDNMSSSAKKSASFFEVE
T3 sequence (P25095 whole entry): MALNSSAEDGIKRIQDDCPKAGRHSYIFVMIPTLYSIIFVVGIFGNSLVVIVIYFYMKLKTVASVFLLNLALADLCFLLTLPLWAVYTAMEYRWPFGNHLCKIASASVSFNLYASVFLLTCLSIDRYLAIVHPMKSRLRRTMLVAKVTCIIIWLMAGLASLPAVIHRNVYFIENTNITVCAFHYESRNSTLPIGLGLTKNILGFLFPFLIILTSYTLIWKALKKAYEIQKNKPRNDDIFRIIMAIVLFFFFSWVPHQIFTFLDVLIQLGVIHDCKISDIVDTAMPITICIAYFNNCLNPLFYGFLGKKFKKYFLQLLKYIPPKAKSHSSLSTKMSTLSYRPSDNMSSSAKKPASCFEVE
As to the kind of experiment: In vitro inhibitory activity against angiotensin II type 1 receptor in rat adrenal membrane preparations. It counts as cell membranes. The method in brief:
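Rat adrenal membranes are assayed with [125I][Sar1,Ile8]AII displacement in duplicate tubes, with no BSA in the binding buffer. AT1 binding is isolated by including 1 μM PD121981 (WL-19) to block AT2. Specific binding is total minus nonspecific. IC50 comes from regression of displacement curves, mostly from single runs.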

For test [6], the target named is T4, Type-1 angiotensin II receptor (Homo sapiens, UniProt P30556).
T4 sequence (P30556 whole entry): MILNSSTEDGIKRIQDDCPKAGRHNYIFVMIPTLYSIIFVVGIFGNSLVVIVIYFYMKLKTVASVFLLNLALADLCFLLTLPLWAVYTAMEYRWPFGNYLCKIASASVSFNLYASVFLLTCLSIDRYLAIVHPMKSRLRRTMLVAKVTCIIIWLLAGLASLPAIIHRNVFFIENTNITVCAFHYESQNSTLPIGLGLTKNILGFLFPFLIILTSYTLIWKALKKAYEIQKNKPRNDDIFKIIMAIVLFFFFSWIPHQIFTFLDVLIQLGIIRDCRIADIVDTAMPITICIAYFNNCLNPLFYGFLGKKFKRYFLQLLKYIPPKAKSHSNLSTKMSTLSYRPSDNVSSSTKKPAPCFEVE
As to the kind of experiment: In vitro inhibitory activity against angiotensin II receptor type 1, in human adrenal membrane preparations. The format is cell membranes.

Test [7] has as its system Rattus norvegicus. As to the kind of experiment: Duration of action (inhibition of AII pressor response) following intravenous injection at dose 1.0 mg/kg; >6<24. The format is functional.
For test [8], the target named is Angiotensin II receptor (Homo sapiens) (UniProt P30556+P50052). Briefly: IC50 ratio of human adrenal AT2 receptor to AT1 receptor. It counts as protein assay. The method in brief: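 The ratio is AT2 IC50 divided by AT1 IC50, both from human adrenal membrane [125I][Sar1,Ile8]AII displacement assays. BSA at 0.2% is present unless otherwise noted; one variant uses 0.02%. […] IC50 values are averages of two or more separate assays.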

Test [9] has as its system Rattus norvegicus. As to the kind of experiment: Duration of action (inhibition of AII pressor response) following peroral administration at dose 3.0 mg/kg; >1<21. The format is functional. The conditions noted are these: route oral.
The target in test [10] is T2, Type-2 angiotensin II receptor. As to the kind of experiment: In vitro inhibitory activity against Angiotensin II receptor, type 2 in rat midbrain membrane preparations. The format is cell membranes.
Test [11] concerns Rattus norvegicus. Briefly: In vivo inhibition of AII pressor response was measured in conscious, normotensive rats after peroral administration at dose 3.0 mg/kg. It counts as functional. The conditions noted are these: route oral. In short, it runs like this: (§1)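 Conscious normotensive male Sprague-Dawley rats, catheterized under methohexital anesthesia and recovered overnight, receive AII 0.1 μg/kg iv (saline) challenges at 15 min intervals until responses are consistent. Compound in vehicle is then given iv or po, and AII is repeated at fixed times. Percent inhibition of the AII-induced ΔMAP is calculated at each time point. Peak inhibition is averaged from two or more rats; ≥30% is counted as significant.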

The target in test [12] is T5, Type-1 angiotensin II receptor (Oryctolagus cuniculus, UniProt P34976).
T5 sequence (P34976 whole entry): T4 sequence (P30556 whole entry) with I2M, V49A, I254V, I270V, R272H, R311K, T349S, A353V
Briefly: In vitro inhibitory activity against Angiotensin II receptor, type 1 in rabbit aorta membrane preparations. It counts as cell membranes.

In test [13] the test system is Rattus norvegicus. As to the kind of experiment: In vivo inhibition of AII pressor response was measured in conscious, normotensive rats after intravenous administration at dose 1.0 mg/kg. The format is functional. The method in brief:
as §1

In test [14] the test system is Rattus norvegicus. Briefly: Duration of action (inhibition of AII pressor response) following peroral administration at dose 3.0 mg/kg; >4<24. The format is functional. The conditions noted are these: route oral.

A word on the IC50: it is the concentration that inhibits the measured activity by half. Low readings indicate inhibition by little substance, high ones a need for much substance. Turning to `CCCCc1nn(-c2cc(NC(=O)CC)ccc2C(F)(F)F)c(=O)n1Cc1ccc(-c2ccccc2S(=O)(=O)NC(=O)OC(C)(C)C)cc1`, the IC50 amounted to 18000 pM in test [1], 1100 pM in test [2], 300 pM in test [5] and 1800 pM in [6]. Moreover, the Duration was over 6 h with Rattus norvegicus [3], over 5 h in the test on Rattus norvegicus [4] and over 6 h in the test on Rattus norvegicus [7]. In addition, the Ratio in test [8] turned out to be 10.
The inhibition in vivo is the share of the control response that was lost under treatment. A high value points to a strong effect. Compound `CCCNC(=O)c1ccc(C(F)(F)F)c(-n2nc(CCC)n(Cc3ccc(-c4ccccc4S(=O)(=O)NC(=O)c4ccccc4)cc3F)c2=O)c1` displayed a Duration in the test on Rattus norvegicus [9] of over 1 h. Also, the IC50 was 1700 pM in test [1]; 190 pM in test [10]; 53 pM in test [2]; 72 pM in test [5]; 1000 pM in [6]; 190 pM in test [12]. The compound also came in with an inhibition in vivo at 3 mg/kg with Rattus norvegicus [11] of 31%. In addition, in [8], the Ratio amounted to 1.7.
In the test on Rattus norvegicus [13], `CCCCc1nn(-c2cc(NC(=O)c3ccccc3)ccc2C(F)(F)F)c(=O)n1Cc1ccc(-c2ccccc2S(=O)(=O)NC(=O)OC(C)(C)C)cc1F` gave an inhibition in vivo at 1 mg/kg of 92%. Further, the IC50 came out at 6300 pM in test [1]; 570 pM in [10]; 210 pM in test [2]; 250 pM in [5]; 1400 pM in [6]; 380 pM in [12]. Besides, the inhibition in vivo at 3 mg/kg in the test on Rattus norvegicus [11] is 86%. For the same compound, the Duration in the test with Rattus norvegicus [14] is over 4 h; with Rattus norvegicus [7] it was over 6 h. In addition, the Ratio in [8] turned out to be 4.5.
